Test results reported in ChEMBL document CHEMBL2010769, “Synthesis and antiviral activity of 6-deoxycyclopropavir, a new prodrug of cyclopropavir” (Bioorg Med Chem, 2012).
Active and inactive are the calls of the source. No cut-off for these calls is given here.

Key:
Human betaherpesvirus 5 [1] = experiment: Antiviral activity against HCMV Toledo infected in human thymus/liver tissue xenografted in SCID mouse assessed as decrease in viral infection at 12.5 mg/kg, po qd for 28 days by RT-PCR analysis (reference value: 92%); format: functional, strain Toledo; design: scale not given: the % may be the effect or the level left
Mus musculus [2] = experiment: Toxicity in BALB/c mouse assessed as changes in behavior at 5.6 mg/kg, po qd for 5 days relative to control; format: organism-based; design: dose 5.6 mg/kg, route oral; settings: in vivo, 120 h
Outline: (§1)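 Uninfected female BALB/c mice, 3 weeks old, in groups of 5. Compound suspended in 0.4% carboxymethylcellulose and given orally in 0.2 mL once daily for 5 days at 50, 16.7 or 5.6 mg/kg. Mean group body weight tracked over days 1–5 plus day 6 recovery. Clinical signs (ruffled coat, behaviour) were observed. Comparison was with vehicle-treated or untreated mice.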

Human alphaherpesvirus 3 = experiment: Antiviral activity against VZV infected in HFF assessed as reduction in virus induced cytopathic effect; format: functional, organism-based
Vaccinia virus = experiment: Antiviral activity against Vaccinia virus infected in HFF assessed as reduction in virus induced cytopathic effect at 100 uM; format: functional, organism-based; settings: Orthopoxvirus vaccinia
Mus musculus [3] = experiment: Toxicity in BALB/c mouse assessed as ruffled coat appearance at 50 mg/kg, po qd for 5 days relative to control; format: organism-based; design: dose 50 mg/kg, route oral; settings: in vivo, 120 h; outline: as §1
Human betaherpesvirus 5 [4] = experiment: Antiviral activity against HCMV Toledo infected in human thymus/liver tissue xenografted in SCID mouse assessed as decrease in viral infection at 6.25 mg/kg, po qd for 21 days by RT-PCR analysis (reference value: 92%); format: functional, strain Toledo; design: scale not given: the % may be the effect or the level left
Murid betaherpesvirus 1 [5] = experiment: Antiviral activity against MCMV infected in BALB/c mouse assessed as decrease in virus-induced mortality at 5.6 mg/kg, po qd for 5 days administered 48 hrs after viral infection (reference value: 100%); format: functional; design: scale not given: the % may be the effect or the level left
Outline: (§2)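 Female BALB/c mice (3 weeks, 15/group) were inoculated ip with MCMV Smith at about LD90. Oral dosing of 0.2 mL in 0.4% CMC ran once daily for 5 days, starting 24 or 48 h post-inoculation. Mice were observed daily for 21 days. Mortality was compared with CMC placebo by Fisher's exact test.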

Human betaherpesvirus 5 [6] = experiment: Antiviral activity against HCMV Toledo infected in human thymus/liver tissue xenografted in SCID mouse assessed as mean log10 genome equivalents/animal at 12.5 mg/kg, po qd for 21 days by RT-PCR analysis (reference value: 3.82 +/- 1.24); format: functional, strain Toledo
Murid betaherpesvirus 1 [7] = experiment: Antiviral activity against MCMV infected in BALB/c mouse assessed as decrease in virus-induced mortality at 50 mg/kg, po qd for 5 days administered 24 hrs after viral infection (reference value: 67%); format: functional; design: scale not given: the % may be the effect or the level left; outline: as §2
Human betaherpesvirus 5 [8] = experiment: Antiviral activity against HCMV Toledo infected in human thymus/liver tissue xenografted in SCID mouse assessed as mean log10 genome equivalents/animal at 6.25 mg/kg, po qd for 28 days measured on day 35 by RT-PCR analysis (reference value: 3.28 +/- 1.422); format: functional, strain Toledo
Cowpox virus = experiment: Antiviral activity against Cowpox virus infected in HFF assessed as reduction in virus induced cytopathic effect at 100 uM; format: functional, organism-based
Human alphaherpesvirus 1 = experiment: Antiviral activity against HSV1 infected in HFF assessed as reduction in virus induced cytopathic effect; format: functional, organism-based
Murid betaherpesvirus 1 [9] = experiment: Antiviral activity against MCMV infected in BALB/c mouse assessed as decrease in virus-induced mean day of death at 50 mg/kg, po qd for 5 days administered 24 hrs after viral infection (reference value: 4.9 +/- 0.7 days); format: functional
Murid betaherpesvirus 1 [10] = experiment: Antiviral activity against MCMV infected in BALB/c mouse assessed as decrease in virus-induced mean day of death at 50 mg/kg, po qd for 5 days administered 48 hrs after viral infection (reference value: 5.1 +/- 0.9 days); format: functional
Mus musculus [11] = experiment: Toxicity in BALB/c mouse assessed as body weight loss at 50 mg/kg, po qd for 5 days relative to control; format: organism-based; design: dose 50 mg/kg, route oral; settings: in vivo, 120 h; outline: as §1
Murid betaherpesvirus 1 [12] = experiment: Antiviral activity against MCMV infected in BALB/c mouse assessed as decrease in virus-induced mean day of death at 16.7 mg/kg, po qd for 5 days administered 48 hrs after viral infection (reference value: 5.1 +/- 0.9 days); format: functional
Human betaherpesvirus 5 [13] = experiment: Antiviral activity against HCMV Toledo infected in human thymus/liver tissue xenografted in SCID mouse assessed as decrease in viral infection at 12.5 mg/kg, po qd for 28 days measured on day 35 by RT-PCR analysis (reference value: 67%); format: functional, strain Toledo; design: scale not given: the % may be the effect or the level left

Question: Which Activity (Human betaherpesvirus 5 [1]) does the source give for `Nc1ncc2ncn(/C=C3/CC3(CO)CO)c2n1` here?
Answer: Its Activity is 50%.

Question: And the Activity (Mus musculus [2])?
Answer: The Activity was “Non-toxic”.

Question: And the EC50 (Human alphaherpesvirus 3)?
Answer: The EC50 was greater than 300 µM.

Question: And the Activity (Vaccinia virus)?
Answer: The Activity was “inactive”.

Question: And the Activity (Mus musculus [3])?
Answer: Its Activity is “Non-toxic”.

Question: And the Activity (Human betaherpesvirus 5 [4])?
Answer: The Activity was 92%.

Question: What about the Activity (Murid betaherpesvirus 1 [5]) of the same compound?
Answer: Its Activity is 0%.

Question: What about the Activity (Human betaherpesvirus 5 [6]) of the same compound?
Answer: The Activity was 2.94.

Question: And the Activity (Murid betaherpesvirus 1 [7])?
Answer: The Activity was 47%.

Question: And the Activity (Human betaherpesvirus 5 [8])?
Answer: Its Activity is 3.32.

Question: And the Activity (Cowpox virus)?
Answer: The Activity was “inactive”.

Question: And the EC50 (Human alphaherpesvirus 1)?
Answer: Its EC50 is greater than 300 µM.

Question: And the Activity (Murid betaherpesvirus 1 [9])?
Answer: The Activity was 8.3 days.

Question: And the Activity (Murid betaherpesvirus 1 [10])?
Answer: Its Activity is 11.9 days.

Question: What about the Activity (Mus musculus [11]) of the same compound?
Answer: Its Activity is 17%.

Question: What about the Activity (Murid betaherpesvirus 1 [12]) of the same compound?
Answer: Its Activity is 7 days.

Question: And the Activity (Human betaherpesvirus 5 [13])?
Answer: The Activity was 83%.
